Measurements collected from several papers.
EGFR L861Q: Epidermal growth factor receptor (EGFR, Homo sapiens, UniProt P00533, L861Q)
EGFR L858R: Epidermal growth factor receptor (EGFR, Homo sapiens, UniProt P00533, L858R)
EGFR A750P/del747-749: Epidermal growth factor receptor (EGFR, Homo sapiens, UniProt P00533, A750P/del747-749)
EGFR del752-759: Epidermal growth factor receptor (EGFR, Homo sapiens, UniProt P00533, del752-759)
EGFR T790M: Epidermal growth factor receptor (EGFR, Homo sapiens, UniProt P00533, T790M)
EGFR: Epidermal growth factor receptor (EGFR, Homo sapiens, UniProt P00533)
EGFR G719S: Epidermal growth factor receptor (EGFR, Homo sapiens, UniProt P00533, G719S)
EGFR G719C: Epidermal growth factor receptor (EGFR, Homo sapiens, UniProt P00533, G719C)

Compound | target | read-out | method | tested at | remaining binding [%]
CCN1CCN(Cc2ccc(C(=O)Nc3ccc(C)c(Oc4ccc5c(c4)CC(=O)N5)c3)cc2C(F)(F)F)CC1 | EGFR L861Q | binding | competition with immobilised ligand | 1 µM | 77
C[C@@H]1CCN(c2nccc(-c3cnn4ncccc34)n2)C1 | EGFR L861Q | binding | – | 1 µM | 92
CN1CCN(c2ccc(Nc3nccc(-c4cccc([N+](=O)[O-])c4)n3)cc2C(F)(F)F)CC1 | EGFR L858R | binding | – | 10 µM | 72
COc1cnc(Nc2cccc(S(N)(=O)=O)c2)nc1N1CCN(c2ccccc2)CC1 | EGFR A750P/del747-749 | binding | competition with immobilised ligand | 1 µM | 100
Cc1cnc(Nc2ccc(C(=O)N3CCC(N4CCCC4)CC3)cc2)nc1-c1cc2ccccc2s1 | EGFR L858R | binding | competition with immobilised ligand | 1 µM | 72
C[C@H](NC(=O)c1cnc2n1[C@](C)(Cc1ccc(C#N)cc1)C(=O)N2c1cc(Cl)c(F)c(Cl)c1)C(=O)NC1(c2ccccn2)CC1 | EGFR del752-759 | cell-free assay | competition with immobilised ligand | 1 µM | 100
COc1cnc(Nc2cccc(S(N)(=O)=O)c2)nc1N1CCN(c2ccccc2)C(=O)C1 | EGFR T790M | binding | competition with immobilised ligand | 1 µM | 92
O=C(NCCCN1CCOCC1)c1ccc(Nc2nccc(-c3cc4ccccc4s3)n2)cc1 | EGFR L858R | binding | competition with immobilised ligand | 1 µM | 88
c1cncc(-c2cccc(Nc3nccc(NC4CCCCC4)n3)c2)c1 | EGFR A750P/del747-749 | binding | competition with immobilised ligand | 10 µM | 36
CC1CCCN1c1nccc(-c2cnn3ncccc23)n1 (stereo not drawn) | EGFR | binding | – | 1 µM | 100
O=C(NC1CCC1)c1ccc2nc(-c3cccc(NS(=O)(=O)NCCN4CCCCC4)c3)cn2c1 | EGFR A750P/del747-749 | cell-free assay | competition with immobilised ligand | 10 µM | 100
CNC(=O)[C@@H]1CC[C@@H](n2c(-c3ccc4cnccc4c3)nc3ccc(C(=O)NCc4cccc(C(N)=O)c4)cc32)C1 | EGFR G719S | binding | competition with immobilised ligand | 1 µM | 100
CN(c1nccc(-c2cnn3ncccc23)n1)C1CC1 | EGFR L858R | binding | – | 1 µM | 100
Nc1ncc2c(n1)-c1c([nH]c3ccc(C#CC4CC4)cc13)CCCC2 | EGFR G719S | binding | competition with immobilised ligand | 1 µM | 98
O=C(NCCCN1CCOCC1)c1ccc(Nc2ncc(Cl)c(-c3ccc(Cl)s3)n2)cc1 | EGFR A750P/del747-749 | binding | competition with immobilised ligand | 1 µM | 72
Cc1c(NC(=O)c2cc(C(N)=O)nc3cc(F)ccc23)c(C(F)(F)F)nn1Cc1ccc(C(C)(C)C)cc1 | EGFR A750P/del747-749 | cell-free assay | competition with immobilised ligand | 1 µM | 100
Cc1cnn2ncc(-c3ccnc(N(C)C)n3)c2c1 | EGFR L858R | binding | – | 1 µM | 100
COc1ncc2cc3ccccc3nc2c1C#N | EGFR T790M | cell-free assay | competition with immobilised ligand | 5 µM | 100

Compound | target | read-out | method | tested at | remaining binding [%]
O=C(NCC1CCOCC1)c1n[nH]cc1NC(=O)c1c(F)cccc1F | EGFR G719S | binding | competition with immobilised ligand | 1 µM | 100
CC(C)(C)c1ccc(-c2nc(CBr)nn2-c2cccc(O)c2)cc1 | EGFR L858R | cell-free assay | competition with immobilised ligand | 10 µM | 78
O=C(c1ccc(Nc2ncc(Cl)c(-c3ccc(Cl)s3)n2)cc1)N1CCC(N2CCCC2)CC1 | EGFR del752-759 | binding | competition with immobilised ligand | 1 µM | 96
c1cnn2ncc(-c3ccnc(N4CCC45COC5)n3)c2c1 | EGFR G719C | binding | – | 1 µM | 100
CCCOc1ccc([C@@H]2[C@@H](C(=O)O)[C@H](c3ccc4c(c3)OCO4)CN2CC(=O)Nc2c(CC)cccc2CC)cc1 | EGFR L861Q | cell-free assay | competition with immobilised ligand | 1 µM | 100
O=C(c1ccc(Nc2ncc(Cl)c(-c3cc4ccccc4s3)n2)cc1)N1CCC(N2CCCC2)CC1 | EGFR G719S | binding | competition with immobilised ligand | 1 µM | 98
CNC(=O)c1ccc(Nc2ncc(C(F)(F)F)c(NCc3nccnc3N(C)S(C)(=O)=O)n2)cc1 | EGFR L861Q | cell-free assay | competition with immobilised ligand | 0.1 µM | 100
CN(C)c1nccc(-c2cnc3ncccn23)n1 | EGFR del752-759 | binding | – | 1 µM | 100
CCOCCn1cc(C(=O)Nc2ccc(-n3nc(-c4cccnc4)cc3C(F)(F)F)cn2)ccc1=O | EGFR A750P/del747-749 | cell-free assay | competition with immobilised ligand | 1 µM | 96
O=C(Nc1c[nH]nc1C(=O)NC1CCNCC1)c1cc(F)cc(F)c1 | Epidermal growth factor receptor (EGFR, Homo sapiens, UniProt P00533, del746-750) | binding | competition with immobilised ligand | 1 µM | 100
CN1CCN(c2ccc(Nc3nccc(-c4ccccc4)n3)cc2C(F)(F)F)CC1 | EGFR L858R | binding | – | 10 µM | 84
CC(=O)N1CCC(c2ccc(C(=O)NC(=N)N)cc2C(F)(F)F)CC1 | EGFR del752-759 | cell-free assay | competition with immobilised ligand | 1 µM | 90
COc1ccnn2ncc(-c3ccnc(N(C)C)n3)c12 | EGFR G719C | binding | – | 1 µM | 92
CCN(CC)Cc1cc(Nc2ccnc3cc(Cl)ccc23)ccc1O | EGFR | cell-free assay | competition with immobilised ligand | 10 µM | 91
Cn1cc(Cl)c2c(Oc3c(F)cc(Nc4cc(Cl)nc(N)n4)cc3F)ccnc21 | EGFR T790M | cell-free assay | competition with immobilised ligand | 0.1 µM | 88
CN(C)c1nccc(-c2cnn3ncccc23)n1 | EGFR L861Q | binding | – | 1 µM | 90
O=C(c1ccc(Nc2nccc(-c3cc4ccccc4s3)n2)cc1)N1CCC(N2CCCC2)CC1 | EGFR G719C | binding | competition with immobilised ligand | 1 µM | 93
O=C(NCCCC1CCCCC1)c1ccc(CNC(=O)c2cnn(-c3ccccc3)c2C(F)(F)F)cc1 | Epidermal growth factor receptor (EGFR, Homo sapiens, UniProt P00533, L858R/T790M) | cell-free assay | competition with immobilised ligand | 0.1 µM | 95
